Screening data deposited in PubChem by several laboratories.
Compounds with a hit are over-represented: about 0.48% of the library has one in this group of screens.
procasp3 activ: procaspase-3 (human) activation | hit rate 0.11% among 330,000 | AID 463141 | activation, % at 8.5 µM | P42574 | recombinant procaspase-3 D3A, Ac-DEVD-pNA absorbance 405 nm;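 active = activation above the mean of all tested compounds plus 3 SD, cut at about 21% in these data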
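Assay system – Procaspase-3 D3A mutant · Benchmarks – DMSO low control, extra-enzyme high control · Technique – 405 nm absorbance of p-nitroaniline, reads at 0 and 120 min · Doses – 8.5 µM nominal · Measure – % activation between DMSO and enzyme-spiked controls · Also added – Ac-DEVD-pNA chromogenic peptide substrate · Schedule – 1 h compound preincubation, 2 h substrate hydrolysis at 25 °C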
Rce1 inh: inhibitors of yeast Ras-converting enzyme; Q03530; yeast membranes, quenched prenylated peptide cleavage fluorescence; calls only; hit rate 0.27% among 290,000;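 active = fall in fluorescence gain of 50% or more versus controls, with final raw signal at or below 3038400; inconclusive = same 50% fall but final raw signal above 3038400; inactive = fall in fluorescence gain under 50%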
Target sequence (Q03530 whole entry, looked up): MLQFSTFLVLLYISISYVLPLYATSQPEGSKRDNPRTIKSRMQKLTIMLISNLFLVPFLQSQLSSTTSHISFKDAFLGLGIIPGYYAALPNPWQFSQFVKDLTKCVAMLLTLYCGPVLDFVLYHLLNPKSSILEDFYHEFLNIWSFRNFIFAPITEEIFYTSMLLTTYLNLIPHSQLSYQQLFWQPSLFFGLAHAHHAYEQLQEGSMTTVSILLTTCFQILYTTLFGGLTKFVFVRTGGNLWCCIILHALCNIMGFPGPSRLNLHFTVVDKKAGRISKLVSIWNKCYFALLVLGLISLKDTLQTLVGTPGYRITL
proCasp7 act: activates human procaspase-7, counter-screen for procaspase-3 activators; P55210; recombinant procaspase-7, Ac-DEVD-pNA absorbance 405 nm; D23A/D198A/D206A triple mutant, cannot self-cleave; scale: DMSO 0, 5 µM enzyme 100; activation, % at 8.5 µM; hit rate 0.093% among 330,000;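 active = percent activation above the screen-wide mean plus 3 SD, cut at about 25% in these data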
Target sequence (P55210 whole entry D23A/D198A/D206A): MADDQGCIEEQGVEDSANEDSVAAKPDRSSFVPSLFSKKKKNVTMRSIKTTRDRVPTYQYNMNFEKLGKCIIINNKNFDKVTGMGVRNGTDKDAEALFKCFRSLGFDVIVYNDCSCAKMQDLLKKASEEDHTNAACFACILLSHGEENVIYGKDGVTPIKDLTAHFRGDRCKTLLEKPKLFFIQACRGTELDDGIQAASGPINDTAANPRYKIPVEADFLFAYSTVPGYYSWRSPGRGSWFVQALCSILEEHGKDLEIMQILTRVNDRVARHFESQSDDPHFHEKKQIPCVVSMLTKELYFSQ
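Detection: p-Nitroaniline absorbance at 405 nm, read at 0 and 120 min; system: Uncleavable procaspase-7 mutant enzyme; evaluation: % activation from two-timepoint absorbance difference, scaled to controls; times: 1 h enzyme–compound preincubation and 2 h substrate reaction, both 25 °C; buffer or medium: Zinc-free HEPES pH 7.4 with 300 mM NaCl, 0.01% Triton X-100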
Bfl-1 A1 inh: inhibitors of the anti-apoptotic protein A1, read as caspase activation; caspase activation, % (concentration not given with the values); hit rate 0.066% among 330,000; MEF A1-2A-BIM cells, Caspase-Glo 3/7 luminescence, 3 h; percent of clofoctol response, vehicle zero; AID 2462;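 active = over half of replicate activation scores above 10%, or exactly half above 10 with the replicate mean above 10; inconclusive = replicate mean below 10 yet half the replicates above 10; inactive = over half of replicates below 10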
PolyA inh: blocks polyadenylation in yeast reporter cells; S. cerevisiae SKY197-pL101 polyadenylation reporter, beta-gal luminescence; efflux-impaired pdr1/pdr3 knockout yeast; score 100 = 6 SD above DMSO; activity score, % at 12 µM; hit rate 0.02% among 300,000; AID 1875;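 active = lowest replicate activity score at least 50, where 100 means six control SD above control mean; inconclusive = lowest score under 50 but half or more replicates reach 50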;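 also: yeast exposed to compound for 9 h at 30 °C; higher score means more reporter readthrough which indicates perturbed polyadenylation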
PC3 dual counter: counter-screen for dual procaspase-3/7 activators: human procaspase-3 activation; shares compounds with proCasp7 act; recombinant PC-3 D3A, Ac-DEVD-pNA absorbance 405 nm; aspartates 9, 28, 175 changed to alanine; 100% = enzyme control; activation, % at 8.5 µM; 290 tested, under 10 active; AID 493114;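 active = mean percent activation across triplicates above a set limit taken from the earlier primary procaspase-3 screen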
PC7 dual conf: activates human procaspase-7, confirming dual procaspase activators; 290 tested, under 10 active; AID 493115; recombinant procaspase-7, Ac-DEVD-pNA absorbance 405 nm; D23A/D198A/D206A mutant that cannot self-cleave; shares compounds with proCasp7 act; activation, % at 8.5 µM;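 active = mean activation above a set limit carried over from the earlier primary screen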
Numbers stand for hits; - = inactive; ? = inconclusive; . = no result shown; + = active, no number.

SMILES | procasp3 activ | Rce1 inh | proCasp7 act | Bfl-1 A1 inh | PolyA inh | PC3 dual counter | PC7 dual conf
CCN(CC)c1ccc(/C=N/NC(=O)c2nnn(-c3nonc3N)c2C(C)C)c(O)c1 | 59.0 | - | 43.9 | - | - | - | -
Cc1csc2c(N3CCN(C(=O)c4ccc(C(C)(C)C)cc4)CC3)ncnc12 | - | - | - | - | - | . | .
Cc1c(CC(=O)N2CCN(C(=O)C3COc4ccccc4O3)CC2)c(=O)oc2cc(O)ccc12 (centres undefined) | 23.7 | - | 29.6 | - | - | - | -
Fc1ccc(C2=NN(c3ccccc3)C(c3ccco3)C2)cc1 (centres undefined) | 31.6 | - | 43.6 | - | - | - | -
C=CCc1cccc2cc(C(=O)NNC(=O)CC#N)c(=O)oc12 | - | - | - | - | ? | . | .
COc1ccc(NC(=O)CSc2nnc3n2CCCCC3)cc1S(=O)(=O)N1CCOCC1 | - | . | - | - | . | . | .
CN(C)CCCn1c2c(c(SCC(=O)Nc3cccc4ccccc34)nc1=O)CCCC2 | - | - | - | - | - | . | .
NC(=O)C1CCCN1S(=O)(=O)c1ccc2ccccc2c1 (centres undefined) | - | - | - | - | - | . | .
COc1ccc(C(=O)NCCc2nnc3ccc(SCC(=O)Nc4ccccc4)nn23)cc1 | - | - | - | - | - | . | .
COc1ccc(C)cc1N(C(=O)c1ccco1)C(C(=O)NC1CCCC1)c1ccc(N2CCOCC2)cc1 (centres undefined) | - | - | - | - | - | . | .
COc1ccc(-c2cc(=O)oc3c(C)c(OC(C)C(C)=O)ccc23)cc1 (centres undefined) | - | - | - | - | - | . | .
Cc1c(CCC(=O)NC2CC2)c(=O)oc2c(C)c(O)ccc12 | 28.0 | - | 26.6 | - | - | - | -
O=C(c1cccnc1)N1CCN(c2ccccc2Cl)CC1 | - | - | - | - | - | . | .
OC[C@@H]1[C@@H](c2ccccc2)C(c2ccccc2)=NN1c1ccccc1 | - | . | 30.7 | . | . | - | -
Cc1nc(SCC(=O)Nc2ccc(CN3CCCC3)cc2)c2c(C)c(C)sc2n1 | - | . | - | - | . | . | .
CCCn1c(=N)c(S(=O)(=O)c2ccccc2)cc2c(=O)n3ccccc3nc21 | - | - | 42.4 | - | - | - | -
O=c1oc2ccc3ccccc3c2cc1-c1nc2ccccc2o1 | - | - | 28.4 | - | - | - | -
O=C(/C=C/c1cn(-c2ccccc2)nc1-c1ccccc1)Nc1ccc(C(=O)O)cc1 | - | - | - | - | - | . | .
O=C(Nc1ccc(OC(F)(F)F)cc1)Oc1ccccc1N1CCOCC1 | - | - | - | - | - | . | .
CCn1c2ccccc2c2cnc(N=CN(C)C)c(C#N)c21 | - | - | - | - | - | . | .
C=CCc1c(O)c(CC)cc2c(C)cc(=O)oc12 | 25.2 | ? | 28.3 | - | - | - | -
CC(=O)N1c2ccc(S(=O)(=O)NCCC(=O)Nc3ccc(OC(F)(F)F)cc3)cc2CC1C (centres undefined) | - | - | - | - | - | . | .
CSCCC(NC(=O)c1ccccc1Br)C(=O)NNC(=O)c1ccco1 (centres undefined) | - | . | - | - | . | . | .
CCOP(=O)(OCC)c1nc(-c2cccc3ccccc23)oc1NCc1ccc(OC)cc1 | 36.1 | - | 60.6 | - | - | - | -
NS(=O)(=O)c1ccc(NC(=O)/C=C/c2cn(-c3ccccc3)nc2-c2cccc(Cl)c2)cc1 | 54.5 | + | 72.3 | - | - | - | -
SMILES | procasp3 activ | Rce1 inh | proCasp7 act | Bfl-1 A1 inh | PolyA inh | PC3 dual counter | PC7 dual conf
CCc1ccc2nc(N(CCN(C)C)C(=O)c3ccc4ccccc4c3)sc2c1 | - | - | - | - | - | . | .
O=c1c(O)c(-c2ccc3c(c2)OCO3)oc2ccccc12 | 37.2 | - | 29.8 | - | - | 22.7 | -
O=c1oc2ccccc2cc1-c1nc2c(s1)CCCC2 | - | - | 96.5 | - | - | - | -
Cc1c(CCC(=O)NCCCN2CCCC2=O)c(=O)oc2c(C)c(O)ccc12 | 27.6 | - | 25.8 | - | - | - | -
Oc1ccc(C2=NN(c3ccccc3)C(c3ccc(F)cc3)C2)cc1 (centres undefined) | - | - | 36.5 | - | - | - | -
COc1ccc(N(C(=O)c2ccncc2)S(=O)(=O)c2ccc3c4c(cccc24)C(=O)N3C)cc1 | - | - | 31.6 | - | . | - | -
OC[C@@H]1[C@@H](c2ccccc2)C(c2ccc(F)cc2)=NN1c1ccccc1 | - | . | 28.7 | . | . | - | -
Cc1c(CC(=O)N2CCN(C(=O)C3COc4ccccc4O3)CC2)c(=O)oc2c(C)c(O)ccc12 (centres undefined) | 26.7 | - | 26.2 | - | - | - | -
COc1ccc2cc(C[C@@H]3CC[C@@H](CO)O3)ccc2c1 | - | . | - | . | . | . | .
CN(CC(=O)Nc1c(Cl)cccc1Cl)C(=O)c1cccn1C | - | - | - | - | - | . | .
CC(C)c1c(C(=O)N/N=C/c2ccc3c(c2)OCO3)nnn1-c1nonc1N | - | - | - | - | - | . | .
O=c1c(-c2nnc(SCc3ccc(Cl)cc3Cl)o2)cccn1Cc1ccccc1 | 23.6 | - | 87.0 | - | - | - | -
O=C(Nc1ccc(Cc2ccncc2)cc1)C1CCC(N2C(=O)C3C4C=CC(C5CC45)C3C2=O)CC1 (centres undefined) | - | - | 29.8 | - | - | - | 27.1
O=C(NCc1n[nH]c(=S)n1-c1ccc(Br)cc1)c1ccc(S(=O)(=O)N2CCOCC2)cc1 | - | . | - | - | - | . | .
COc1ccc(C2CC(c3ccccc3Cl)=NN2c2ccc(S(N)(=O)=O)cc2)cc1 (centres undefined) | 27.2 | . | 46.7 | . | . | - | -
CC(C)c1ccc(C2c3[nH]c4ccccc4c3C[C@H]3C(=O)N(c4ccccc4C(=O)N4CCC(C(=O)O)CC4)C(=O)N23)cc1 (some centres undefined) | - | - | - | - | - | . | .
Cc1cc(C)cc(NC(=O)CSc2nc3ccccc3nc2N2CCCC2)c1 | - | - | 39.1 | - | - | - | -
Cc1cc(C)nc(NS(=O)(=O)c2ccc(NC(=O)C3(c4ccc([N+](=O)[O-])cc4)CCCC3)cc2)n1 | - | - | - | - | - | . | .
O=S(=O)(Nn1cnnc1)c1ccc(F)cc1 | - | - | - | - | - | . | .
Cc1cc(C(=O)NC(CC(C)C)C(=O)O)cc(C)c1[N+](=O)[O-] (centres undefined) | - | - | 26.4 | - | - | - | -
O=C(CSc1nc2ccccc2nc1N1CCCC1)Nc1ccc(F)cc1 | - | - | 40.9 | - | - | - | -
